Laboratory results from ChEMBL document CHEMBL4513216, “Probing the Open Global Health Chemical Diversity Library for Multistage-Active Starting Points for Next-Generation Antimalarials” (ACS Infect Dis, 2020).

Experiment: Toxicity liver stage against HepG2, at 10uM
Format: cell-based
Parameters: test concentration 10 uM, cell line HepG2-A16-CD81EGFP
Conditions: human, HepG2-A16-CD81EGFP cells; read-out: INHIBITION
Summary of the method: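 Uninfected HepG2-A16-CD81EGFP cells, 3 × 10^3 per well, 1536-well, plated on prespotted compound at 10 μM final, parasite-free screening media added to match infected plates; puromycin 10 μM positive, DMSO 0.5% negative; run in parallel with 48 h PbLuc assay at 37 °C, 5% CO2; viability by CellTiter-Glo luminescence, normalized to controls.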

| SMILES | cytotoxicity at 10 µM [%] |
| --- | --- |
| c1ccc2c(c1)nc1n2[C@@H](CNCc2nccs2)COC1 | -1.4 |
| CCOC(=O)[C@H]1[C@@H](O)C(=O)N(C)C12CCN(C(=O)OCC)CC2 | -7.83 |
| NC(=O)c1c(SCCN2CCOCC2)sc2c(O)cc(=O)[nH]c12 | 1.17 |
| CN(C)S(=O)(=O)c1ccc(-c2nc(C#N)c(NC3CCCCC3)o2)o1 | -16 |
| Cc1cc(C(=O)Nc2n[nH]c(C3CC3)n2)c2c(C)nn(C)c2n1 | 0.583 |
| O=C(N1CCOCC1CO)C1(c2cccs2)CCCC1 (configuration not stated) | 0.161 |
| O=C(NCC(O)c1ccoc1)Nc1cccs1 (configuration not stated) | -11.1 |
| CCOC1CC2(CCN(C(=O)COC)CC2)c2cc(F)ccc21 (configuration not stated) | -136 |
| CCn1cc2c(n1)CN(S(=O)(=O)Cc1ccccc1)CC2COC (configuration not stated) | 10.6 |
| COc1cc(N2CCCn3cnc(COCCO)c3C2)ncn1 | -3.61 |
| COCCN(C)C(=O)c1nc2c(s1)CCCN2S(C)(=O)=O | -143 |
| O=C(C1CCOCC1)N1CC[C@@H]2[C@H]1CCC(=O)N2c1ccccc1 | 5.5 |
| CCOCC1CN(Cc2ccoc2)Cc2cn(CC3CC3)nc21 (configuration not stated) | 12.1 |
| Cn1ncc2c1NC(=O)CC2c1c(F)cccc1Cl (configuration not stated) | 46.1 |
| Cc1n[nH]c2c1C(c1ccsc1)SCC(=O)N2 (configuration not stated) | 4.21 |
| CN1CCc2c(C#N)c(NCc3ccco3)n3cnnc3c2C1 | -13.7 |
| CC(=O)N1[C@H](Cn2cncn2)C[C@@H]2CN(S(C)(=O)=O)CC[C@@H]21 | -10.9 |
| COCCNS(=O)(=O)c1cccc(CSC)c1 | 11.9 |
| Cc1nn(CC(=O)N2CCN(Cc3cnn(C)c3C)CC2)cc1Cl | -3.22 |
| CCCn1ccc(C(=O)N2CCC(C)CC2)n1 | -7.01 |
| Cc1ncc2c(n1)CCCC2NC(=O)c1ccncc1 (configuration not stated) | -19.4 |
| CC(=O)N[C@H]1CCO[C@@H](c2cccc(NC(=O)C(C)(C)C)c2)C1 | 6.17 |
| CN1CCCCC1(C)C(=O)N1CCC(c2ccccn2)CC1 (configuration not stated) | 1.66 |

| SMILES | cytotoxicity at 10 µM [%] |
| --- | --- |
| Cn1ccc2cc(CC3COCCN(C(=O)c4ccccn4)C3)ccc21 (configuration not stated) | 4.57 |
| Cc1nc(CNC(=O)C(C)Oc2ccccc2F)no1 (configuration not stated) | 5.43 |
| CSc1nnc(CNC(=O)Nc2ccccc2Br)n1C | 1.31 |
| Cc1cc(C(F)(F)F)nc(C2CCCN2S(C)(=O)=O)n1 (configuration not stated) | 2.68 |
| CC(=O)N1CCCCC[C@@H]2[C@@H]1[C@H](c1cccc(F)c1)CN2C(C)=O | 5.21 |
| CC(C)(C)OC(=O)N1CCN(c2cccnc2)CC1C(=O)O (configuration not stated) | -13.7 |
| Cc1cc(CN(C)Cc2ccccc2N2CCCCC2)n[nH]1 | -2.98 |
| Cc1ccc(C(=O)NC2CCCN(S(C)(=O)=O)C2)c(=O)[nH]1 (configuration not stated) | 10.6 |
| Cc1ccc(CNC(=O)Nc2nncs2)n1C | -0.545 |
| Cc1cc(NC(=O)CO)nn1-c1ccc(Cl)cc1Cl | -142 |
| CCN(CC)CCN(CC(C)C)c1cc(C(F)(F)F)nc2ncnn12 | -5.39 |
| COc1cccc(NC(=O)CN(C(C)C)C2CC2)c1 | -2.83 |
| CN(Cc1nc(CS(C)(=O)=O)no1)c1ccccc1 | 4.04 |
| COc1ccc(C(C)NS(=O)(=O)c2ccc3c(c2)CCC(=O)N3)cc1F (configuration not stated) | -49.7 |
| COC(=O)CC1CSCCN1C(=O)CCc1c(C)nn(C)c1C (configuration not stated) | -2.65 |
| COc1ccc(OCc2noc(CN(C)C3CCS(=O)(=O)C3)n2)cc1 (configuration not stated) | 12.5 |
| Cc1nnc(C(C)Nc2cccc(COCCc3ccccc3)c2)o1 (configuration not stated) | -3.51 |
| Cc1csc(C2(NC(=O)CCc3ccncc3)CCCC2)n1 | -12.1 |
| CC(C)(C)c1noc(CCC(=O)N2CCN(Cc3ccco3)CC2)n1 | 6.11 |
| Cc1noc(C)c1CNC(=O)N1CCN(CC2CC2)CC1 | -6.48 |
| COc1ccc(C2CCCN2Cc2nnnn2C2CC2)cc1OC (configuration not stated) | 2.49 |
| C=C(C)CN(CC)C(=O)c1cc(F)ccc1N1CCN(C)CC1 | -1.18 |
| O=C(NC1CCCN(c2ccc(OC(F)F)cc2)C1)c1cc[nH]n1 (configuration not stated) | 3.65 |

| SMILES | cytotoxicity at 10 µM [%] |
| --- | --- |
| CN1CCN(C(=O)c2cc[nH]c(=O)c2)Cc2ccccc21 | -18.1 |
| O=C(c1cccn1-c1ccc2c(c1)OCCO2)N1CCCC1 | -9.42 |
| CC(O)CN1CCC(CN(C)CCC(=O)NC2CCCCC2)CC1 (configuration not stated) | 4.11 |
| CCC1C(=O)NCCN1c1nccc(C)n1 (configuration not stated) | 0.889 |
| CC(NC1CCN(CC(=O)N(C)C)CC1)c1cnn(C(C)C)c1 (configuration not stated) | -0.54 |
| Cc1cc(C2CCCN(CC(=O)N3CCCc4ccccc43)C2)n[nH]1 (configuration not stated) | -4.14 |
| CC(CNC(=O)c1cn(-c2ccccc2)nn1)Cn1cccn1 (configuration not stated) | -41.6 |
| CC1CN(Cc2nnsc2Cl)CCN1c1nccs1 (configuration not stated) | -39.3 |
| Cc1ccc2nc(CN3CCCCC3C(=O)N3CCOCC3)cn2c1 (configuration not stated) | 3.13 |
| Cc1ccc(S(=O)(=O)NC(=O)c2cc(S(C)(=O)=O)ccc2C)s1 | 14.1 |
| CN(C)c1nccc(N(C)C2CCN(CC3CCOC3)CC2)n1 (configuration not stated) | -18.9 |
| Cc1cnn(CCNCC(=O)N(C)C(C)c2ccccc2)c1 (configuration not stated) | 8.83 |
| Cc1nc(-c2ccccc2)sc1CSCCS(C)(=O)=O | 3.85 |
| O=C(C1SCCc2sccc21)N1CCC(O)CC1 (configuration not stated) | -7.38 |
| COCCCN1CCC(NC(=O)C(C)C)CC1 | -11.9 |
| CCOc1ncccc1NC(=O)c1cc2c(s1)CCC2 | -15 |
| c1cnc2c(-c3nccn3C[C@@H]3CCCN4CCCC[C@H]34)cccc2c1 | 1.83 |
| Nc1nc(CCCNC(=O)c2ccccc2C2CCNC2)cs1 (configuration not stated) | -3.06 |
| CC(C)c1nnc2sc(CC3CCS(=O)(=O)CC3)nn12 | 4.62 |
| CC(C)Cn1cncc1Cn1cccc(C(F)(F)F)c1=O | -10.2 |
| Cc1cc(-c2ccccc2Cl)nc(N)n1 | -0.268 |
| C[C@@H]1CN(CC(=O)NCc2ccccn2)C[C@]1(C)O | -5.68 |
| Cn1ncc2c(N3CC[C@H](O)C3)nc(-c3ccncc3)nc21 | 4.63 |

| SMILES | cytotoxicity at 10 µM [%] |
| --- | --- |
| Cc1ccccc1C1CCCN(C(=O)c2c[nH]c(=O)c(Cl)c2)C1 (configuration not stated) | -59.8 |
| CC(C)Oc1ccc(CN2CCCC(N3CCCC3)C2)cc1CO (configuration not stated) | 0.271 |
| CN(Cc1noc2c1CCCC2)C(=O)Cn1cnc2ccccc2c1=O | -52.4 |
| Cc1ccc2nc(C)c(C)c(C(=O)NCCCn3ccnn3)c2c1 | 17.8 |
| CCC(=O)Nc1cccc(OCC(=O)N(C)Cc2ccon2)c1 | 5.37 |
| Fc1cccc(C2(CNC3CCCNC3)CCOCC2)c1 (configuration not stated) | 0.979 |
| COCC1(CNC(=O)[C@@]23CNC[C@@H]2CN(C2CCCC2)C3)CC1 | -11.9 |
| CCC(=O)NC(CC)c1ccccc1C (configuration not stated) | 5.14 |
| Cc1nn(-c2ccccc2)c(C)c1-c1ccnc(N2CCC(O)CC2)n1 | -1.74 |
| CN(CCc1ccccc1)C1CCCN(Cc2nccn2C)C1 (configuration not stated) | -18.5 |
| CCC(C(=O)NCc1ccncc1)N(c1ccc(OC)cc1)S(C)(=O)=O (configuration not stated) | -10.2 |
| Cn1cc(C(=O)N2CCCC(Cc3nccs3)C2)cn1 (configuration not stated) | 3.83 |
| CNc1nc(CNC(=O)Nc2cccc(-c3ncc(C)o3)c2)cs1 | -7.57 |
| CCOC(=O)c1sc2ccsc2c1CNC(=O)COC | 1.51 |
| Cc1cnn(CC2CCCN2C(=O)CCc2cscn2)c1 (configuration not stated) | -11.9 |
| CCc1noc(C)c1C(=O)N1CCCC1Cn1nc(C)cc1C (configuration not stated) | -5.48 |
| CCc1nnc2n1CCN(C(=O)CN(C)Cc1ccccc1)C2 | -6.22 |
| CC(=O)N1CCN(C(=O)NCc2csc(Br)c2)CC1 | -6.31 |
| Cc1nnc2n1CCN(C(=O)c1cc(Cl)c(Cl)n1C)C2 | -4.05 |
| NC(=O)c1cnn2c1NCC(CNCCCOc1ccccc1F)C2 (configuration not stated) | -5.56 |
| COCCN1CCN(Cc2noc(C3CC3)n2)CC1C (configuration not stated) | 1.43 |
| Cc1ccc(NC(=O)NCCCc2n[nH]c(N)c2C#N)cc1 | -4.71 |
| COCCOc1ccc(NC(=O)C2CCC2)cn1 | -9.65 |

| SMILES | cytotoxicity at 10 µM [%] |
| --- | --- |
| O=C(Cc1ccc2c(c1)OCCO2)NC1CCN(CC(F)F)CC1 | -9.86 |
| CC(Cn1cccn1)NC(=O)NCc1ccccn1 (configuration not stated) | 6.79 |
| CCNC(=O)C1CCN(Cc2csc(-c3ccc(C)o3)n2)CC1 | 6.26 |
| CCN1CCN(CC(O)c2ccc(F)cc2)CC1 (configuration not stated) | -9.41 |
| CN(C)c1cc(C(=O)N2CCCN(Cc3cscn3)CC2)ccn1 | -15 |
| CCc1nc(C2CCCN2Cc2nc3ccccc3o2)no1 (configuration not stated) | 3.06 |
| COc1cc2c(cc1CNC(Cc1cccs1)c1nccs1)OCO2 (configuration not stated) | -1.88 |
| Cn1nc(CN2CCCC2)c2c1CN(C(=O)Nc1cccc(F)c1)CC2 | 5.98 |
| c1cc(CNCC2OCCc3cn(CC4CCOCC4)nc32)ccn1 (configuration not stated) | 3.68 |
| CCN1C(=O)C(c2ccccc2)CC12CCN(CCO)CC2 (configuration not stated) | 1.26 |
| c1coc(CN2CCc3onc(Cn4cccc4)c3C2)c1 | 8.43 |
| CC(C)CN1CCS(=O)(=O)[C@@H]2CCN(S(=O)(=O)N(C)C)CC[C@@H]21 | 7.25 |
| COCCN1CCOCC2(CCCN(Cc3ccc(C)o3)C2)C1 (configuration not stated) | -5.58 |
| Cc1ccc(C(=O)N2C[C@@H]3OCCN(CCN4CCCC4)[C@@H]3C2)cn1 | 2.39 |
| COc1ccccc1CN1C[C@@H]2CN(Cc3cccnc3)CCO[C@@H]2C1 | 12.3 |
| CN1[C@H](Cn2cncn2)C[C@@H]2CN(Cc3cccc(C#N)c3)CC[C@@H]21 | -9.78 |
| CN(C)C(=O)[C@@H]1C[C@@H]2CCN(Cc3nccs3)C[C@@H]2O1 | 2.67 |
| COc1cc(N2CCC3(CCCN(C(=O)c4cccnc4)C3)C2)ncn1 (configuration not stated) | -149 |
| Cc1nc(CN2C[C@H]3C[C@H](C(=O)NCC4CC4)N(C)[C@H]3C2)cs1 | -5.13 |
| O=C(NCC1CC1)[C@H]1C[C@H]2CN(C(=O)NCC3CCCCC3)C[C@@H]1O2 | 3.79 |
